# Results of several laboratories.
# Lines come from different studies, so protocols differ.
# Target: Beta-adrenergic receptor kinase 1 (GRK2, Homo sapiens, UniProt P25098)
# One construct used (P25098 1-689): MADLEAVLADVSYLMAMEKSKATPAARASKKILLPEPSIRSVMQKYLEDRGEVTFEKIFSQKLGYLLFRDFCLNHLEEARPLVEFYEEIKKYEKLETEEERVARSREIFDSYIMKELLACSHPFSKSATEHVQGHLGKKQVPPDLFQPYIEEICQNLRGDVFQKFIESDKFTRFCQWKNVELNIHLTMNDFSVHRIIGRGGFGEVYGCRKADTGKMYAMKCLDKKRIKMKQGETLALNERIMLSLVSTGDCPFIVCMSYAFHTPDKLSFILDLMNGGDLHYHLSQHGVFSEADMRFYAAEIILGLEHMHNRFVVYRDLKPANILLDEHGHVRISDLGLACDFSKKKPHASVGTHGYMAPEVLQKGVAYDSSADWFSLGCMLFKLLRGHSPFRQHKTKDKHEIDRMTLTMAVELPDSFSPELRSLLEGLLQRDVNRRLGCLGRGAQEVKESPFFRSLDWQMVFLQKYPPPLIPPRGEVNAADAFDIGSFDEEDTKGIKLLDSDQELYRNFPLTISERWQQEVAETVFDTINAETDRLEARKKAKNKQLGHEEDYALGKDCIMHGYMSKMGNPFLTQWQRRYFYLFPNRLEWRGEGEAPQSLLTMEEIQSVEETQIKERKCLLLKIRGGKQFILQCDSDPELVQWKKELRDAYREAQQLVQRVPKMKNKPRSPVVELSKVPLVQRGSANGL
Compound,test,setting,measurement,result
CN(C(=O)c1ccccc1)c1cc(N(C)c2ccc3c(c2)CCc2ccc(C(=O)NCCN4CCOCC4)cc2C3=O)ccc1F,"cell-free assay, competition with immobilised ligand",1 µM,remaining binding,100%
CC1CCCN1c1nccc(-c2cnn3ncccc23)n1 (stereo not shown),"binding, competition with immobilised ligand",1 µM,remaining binding,69%
Cc1sc(C(=O)NC2COC2)cc1-n1cc(NC(=O)Nc2c(F)cccc2Cl)cn1,"enzyme activity, inhibitor",10 µM,remaining activity,106%
CN1CC(Oc2cnc(C#N)cc2-c2ccn3nc(NC(=O)C4CC4)cc3c2)C1,"enzyme activity, inhibitor",1 µM,inhibition,5%
O=C(Nc1cccnn1)N1CC(C/C=C/c2cncc(Oc3ccc(C(F)(F)F)cn3)n2)C1,"cell-free assay, competition with immobilised ligand",1 µM,remaining binding,96%
COc1cc2ncnc(Nc3ccc(Oc4ccccc4)cc3C)c2cc1OC,"enzyme activity, inhibitor",1 µM,inhibition,-1%
Cc1noc([C@H]2C[C@@H](c3ccc(C(F)(F)F)cc3)CN(C(=O)N3CCS(=O)(=O)C3)C2)n1,"cell-free assay, competition with immobilised ligand",1 µM,remaining binding,83%
Cc1cc(NC(=O)c2cccc3cc(-c4cccc5[nH]nc(N)c45)ccc23)ccc1F,"enzyme activity, inhibitor",0.1 µM,activity vs control,73%
O=C(NCc1ncc(C(F)(F)F)cc1Cl)c1ccc2c(c1)C1(CCS(=O)(=O)CC1)[C@H](C1CC1)N2S(=O)(=O)c1ccc(F)cc1,"cell-free assay, competition with immobilised ligand",1 µM,remaining binding,56%
Cc1ccc(C(=O)Nc2ccc(CN3CCN(C)CC3)c(C(F)(F)F)c2)cc1C#Cc1cnc2cccnn12,"enzyme activity, inhibitor",23.5 nM,remaining activity,77%
O=C(Nc1cnn(-c2csc(C(=O)NC3COC3)c2)c1)Nc1c(F)cccc1Cl,"enzyme activity, inhibitor",5 µM,remaining activity,106%
CC(C)(O)[C@H]1CC[C@H](Nc2ccc3ncc(-c4cccc(C(F)(F)F)c4)n3n2)CC1,"enzyme activity, inhibitor",1 µM,remaining activity,116%
c1ccc(CNc2nc(N3CCOc4ccccc43)nc3c2CCCC3)cc1,"target engagement in cells, inhibitor, chemoproteomics",20 mM,inhibition,-6.7%
N#CCCc1ccc2c(c1)-c1[nH]c3ccc([N+](=O)[O-])cc3c1CC(=O)N2,cell-free assay,0.5 µM,remaining signal,96.4%
O=C(NC[C@@H]1[C@H]2CN(C(=O)OCc3cc(C(F)(F)F)cc(C(F)(F)F)c3)C[C@@H]12)c1ccc2[nH]nnc2c1,"cell-free assay, competition with immobilised ligand",1 µM,remaining binding,71%
CC(C)(C)c1nc2c(s1)c1nc(N)ncc1c1ccc(NS(=O)(=O)c3c(F)cccc3F)c(F)c12,"enzyme activity, inhibitor, radiometric",1 µM,remaining activity,90%
